Published values pooled from the literature.
Compare with care: the assays were run in different laboratories.
Target: Ephrin type-B receptor 2 (EPHB2, Homo sapiens, UniProt P29323)
Sequence (P29323 19-1055, as in one of the studies): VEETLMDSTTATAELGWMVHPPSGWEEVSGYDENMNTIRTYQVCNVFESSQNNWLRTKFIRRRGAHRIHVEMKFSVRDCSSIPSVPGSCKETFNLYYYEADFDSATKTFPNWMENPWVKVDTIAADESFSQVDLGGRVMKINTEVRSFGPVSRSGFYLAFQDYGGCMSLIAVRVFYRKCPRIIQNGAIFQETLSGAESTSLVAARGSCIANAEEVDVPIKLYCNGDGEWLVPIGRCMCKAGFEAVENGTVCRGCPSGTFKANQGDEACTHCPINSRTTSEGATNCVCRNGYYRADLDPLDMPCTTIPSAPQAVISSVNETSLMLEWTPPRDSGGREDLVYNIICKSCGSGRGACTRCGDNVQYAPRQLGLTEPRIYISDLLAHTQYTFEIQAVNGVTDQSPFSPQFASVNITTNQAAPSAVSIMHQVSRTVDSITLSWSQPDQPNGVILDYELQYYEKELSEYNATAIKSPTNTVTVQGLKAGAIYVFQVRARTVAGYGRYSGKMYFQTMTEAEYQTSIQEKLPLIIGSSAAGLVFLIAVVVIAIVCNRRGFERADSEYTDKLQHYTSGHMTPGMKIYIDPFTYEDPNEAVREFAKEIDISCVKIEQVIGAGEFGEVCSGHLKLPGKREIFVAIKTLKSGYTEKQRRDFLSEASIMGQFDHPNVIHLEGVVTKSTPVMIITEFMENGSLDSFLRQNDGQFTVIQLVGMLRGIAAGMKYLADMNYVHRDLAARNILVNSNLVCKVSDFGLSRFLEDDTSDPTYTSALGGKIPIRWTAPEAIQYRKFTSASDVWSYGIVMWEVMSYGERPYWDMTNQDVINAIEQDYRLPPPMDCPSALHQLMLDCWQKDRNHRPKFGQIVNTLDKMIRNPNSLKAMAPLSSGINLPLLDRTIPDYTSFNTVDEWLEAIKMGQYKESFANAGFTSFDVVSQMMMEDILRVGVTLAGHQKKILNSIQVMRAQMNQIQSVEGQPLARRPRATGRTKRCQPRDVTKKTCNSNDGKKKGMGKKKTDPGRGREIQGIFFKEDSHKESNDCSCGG

Compound	assay	conditions	endpoint	value
Cn1cncc1[C@@](O)(COc1ccc(C#N)cc1-c1ccc(OC(F)(F)F)cc1)c1ccc(C#N)cc1	cell-free assay, competition with immobilised ligand	1 µM	remaining binding	100%
Cn1cc(-c2cccc(N3CCc4c(sc5c4CC(C)(C)C5)C3=O)c2CO)cc(Nc2ccncn2)c1=O	enzyme activity, inhibitor	1 µM	inhibition	1%
Cc1nn(C)cc1-c1nc2c(N3CCN(Cc4ccc(Cl)cc4)CC3)c(Cl)cnc2[nH]1	binding, competition with immobilised ligand	1 µM	remaining binding	100%
COc1cc(Nc2ncc(F)c(Nc3ccc4c(n3)NC(=O)C(C)(C)O4)n2)cc(OC)c1OC	binding, competition with immobilised ligand	10 µM	inhibition	50%
CC(C)(C)c1cc(C=C(C#N)C#N)cc(Br)c1O	enzyme activity, inhibitor	0.5 µM	remaining activity	100%
Cn1cc(-c2cc(F)cc(N3CCn4c(cc5c4CCCC5)C3=O)c2CO)cc(Nc2ccc(N3CCN(C4COC4)CC3)cn2)c1=O	enzyme activity, inhibitor	0.1 µM	inhibition	14%
N#CC1(c2ccccn2)CCN(Cc2cc(C(=O)O)c(=O)n3ccccc23)CC1	cell-free assay, competition with immobilised ligand	1 µM	remaining binding	100%
COc1ncccc1-c1cnn2ccc(N3CCN(C(=O)OC(C)C)CC3)nc12	binding, competition with immobilised ligand	1 µM	remaining binding	77%
O=c1[nH]c2ccccc2n1C1CCN(Cc2ccc(-c3[nH]c4cc5ncnc5cc4nc3-c3ccccc3)cc2)CC1	cell-free assay	0.5 µM	remaining signal	108%
